Test results from ChEMBL document CHEMBL4371064, “Erythrofordins D and E, two new cassaine-type diterpenes from Erythrophleum suaveolens” (2019).

Key:
Assay type in all cases: functional
MOLT-4 = test: Growth inhibition of human MOLT4 cells incubated for 48 hrs by sulforhodamine B assay; settings: MOLT-4, 48 h
Procedure, shortened: (§1)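 Run in the NCI-60 human tumour cell line panel with dose-response testing. GI50 was determined for each cell line from its dose-response data.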

A549 = test: Growth inhibition of human A549/ATCC cells incubated for 48 hrs by sulforhodamine B assay; settings: A549, 48 h; procedure, shortened: as §1
HOP-92 = test: Growth inhibition of human HOP92 cells incubated for 48 hrs by sulforhodamine B assay; settings: HOP-92, 48 h; procedure, shortened: as §1
NCI-H322M = test: Growth inhibition of human NCI-H322M cells incubated for 48 hrs by sulforhodamine B assay; procedure, shortened: as §1
NCI-H522 = test: Growth inhibition of human NCI-H522 cells incubated for 48 hrs by sulforhodamine B assay; settings: NCI-H522, 48 h; procedure, shortened: as §1
HCC 2998 = test: Growth inhibition of human HCC2998 cells incubated for 48 hrs by sulforhodamine B assay; settings: HCC 2998, 48 h; procedure, shortened: as §1
HCT-15 = test: Growth inhibition of human HCT15 cells incubated for 48 hrs by sulforhodamine B assay; settings: HCT-15, 48 h; procedure, shortened: as §1
HT-29 = test: Growth inhibition of human HT-29 cells incubated for 48 hrs by sulforhodamine B assay; settings: HT-29, 48 h; procedure, shortened: as §1
KM12 = test: Growth inhibition of human KM12 cells incubated for 48 hrs by sulforhodamine B assay; settings: KM12, 48 h; procedure, shortened: as §1
SW-620 = test: Growth inhibition of human SW620 cells incubated for 48 hrs by sulforhodamine B assay; settings: SW-620, 48 h
Procedure, shortened: (§2)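 Tested in the NCI 60-human-tumour-cell-line screen using the five-dose format. GI₅₀ was derived from each cell line's dose-response. TGI and LC₅₀ were derived from the same dose-response data.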

SF-295 = test: Growth inhibition of human SF295 cells incubated for 48 hrs by sulforhodamine B assay; settings: SF-295, 48 h; procedure, shortened: as §1
SNB-19 = test: Growth inhibition of human SNB19 cells incubated for 48 hrs by sulforhodamine B assay; settings: SNB-19, 48 h; procedure, shortened: as §1
U-251 = test: Growth inhibition of human U251 cells incubated for 48 hrs by sulforhodamine B assay; settings: U-251, 48 h; procedure, shortened: as §2
Malme-3M = test: Growth inhibition of human MALME-3M cells incubated for 48 hrs by sulforhodamine B assay; procedure, shortened: as §1
M14 = test: Growth inhibition of human M14 cells incubated for 48 hrs by sulforhodamine B assay; settings: M14, 48 h; procedure, shortened: as §1
MDA-MB-435 = test: Growth inhibition of human MDA-MB-435 cells incubated for 48 hrs by sulforhodamine B assay; settings: MDA-MB-435, 48 h; procedure, shortened: as §1
SK-MEL-2 = test: Growth inhibition of human SK-MEL-2 cells incubated for 48 hrs by sulforhodamine B assay; settings: SK-MEL-2, 48 h; procedure, shortened: as §1
SK-MEL-28 = test: Growth inhibition of human SK-MEL-28 cells incubated for 48 hrs by sulforhodamine B assay; settings: SK-MEL-28, 48 h; procedure, shortened: as §1
UACC-62 = test: Growth inhibition of human UACC62 cells incubated for 48 hrs by sulforhodamine B assay; settings: UACC-62, 48 h; procedure, shortened: as §2
IGROV-1 = test: Growth inhibition of human IGROV1 cells incubated for 48 hrs by sulforhodamine B assay; settings: IGROV-1, 48 h; procedure, shortened: as §1
OVCAR-8 = test: Growth inhibition of human OVCAR8 cells incubated for 48 hrs by sulforhodamine B assay; settings: OVCAR-8, 48 h; procedure, shortened: as §1
NCI/ADR-RES = test: Growth inhibition of human NCI/ADR-RES cells incubated for 48 hrs by sulforhodamine B assay; procedure, shortened: as §1
SK-OV-3 = test: Growth inhibition of human SKOV3 cells incubated for 48 hrs by sulforhodamine B assay; settings: SK-OV-3, 48 h; procedure, shortened: as §1
CAKI-1 = test: Growth inhibition of human Caki1 cells incubated for 48 hrs by sulforhodamine B assay; settings: CAKI-1, 48 h; procedure, shortened: as §1
PC-3 = test: Growth inhibition of human PC3 cells incubated for 48 hrs by sulforhodamine B assay; settings: PC-3, 48 h; procedure, shortened: as §1
MCF7 = test: Growth inhibition of human MCF7 cells incubated for 48 hrs by sulforhodamine B assay; settings: MCF7, 48 h; procedure, shortened: as §1
MDA-MB-231 = test: Growth inhibition of human MDA-MB-231 cells incubated for 48 hrs by sulforhodamine B assay; settings: MDA-MB-231, 48 h; procedure, shortened: as §1
Hs-578T = test: Growth inhibition of human Hs578T cells incubated for 48 hrs by sulforhodamine B assay; procedure, shortened: as §1
T47D = test: Growth inhibition of human T47D cells incubated for 48 hrs by sulforhodamine B assay; procedure, shortened: as §2
MDA-MB-468 = test: Growth inhibition of human MDA-MB-468 cells incubated for 48 hrs by sulforhodamine B assay; settings: MDA-MB-468, 48 h; procedure, shortened: as §1
[1] = read-out: pLC50 (the source's name) (converted)

## COC(=O)/C=C1\CC[C@H]2[C@@H](CC(=O)[C@H]3C(C)(C)C(=O)CC[C@]23C)[C@H]1C
MOLT-4
  GI50: 0.195 µM
  LC50: > 34.7 µM
MOLT-4; read-out: pTGI (converted)
  TGI: 1.15 µM
A549
  GI50: 0.427 µM
  LC50: 1.82 µM
A549; read-out: pTGI (converted)
  TGI: 0.891 µM
HOP-92
  GI50: 1 µM
  LC50: > 34.7 µM
HOP-92; read-out: pTGI (converted)
  TGI: 3.47 µM
NCI-H322M
  GI50: 0.813 µM
  LC50: 27.5 µM
NCI-H322M; read-out: pTGI (converted)
  TGI: 2.51 µM
NCI-H522
  GI50: 0.166 µM
  LC50: > 34.7 µM
NCI-H522; read-out: pTGI (converted)
  TGI: 0.977 µM
HCC 2998
  GI50: 1.45 µM
  LC50: > 34.7 µM
HCC 2998; read-out: pTGI (converted)
  TGI: 8.13 µM
HCT-15
  GI50: 0.692 µM
  LC50: 3.31 µM
HCT-15; read-out: pTGI (converted)
  TGI: 1.51 µM
HT-29
  GI50: 0.955 µM
HT-29; [1]
  CC50: 12.9 µM
HT-29; read-out: pTGI (converted)
  TGI: 2.45 µM
KM12
  GI50: 1.23 µM
  LC50 (concentration killing 50% of cells): 24 µM
KM12; read-out: pTGI
  TGI: 5.25 µM
SW-620
  GI50: 0.708 µM
  LC50: 9.12 µM
SW-620; read-out: pTGI (converted)
  TGI: 1.7 µM
SF-295
  GI50: 0.741 µM
  LC50: 6.03 µM
SF-295; read-out: pTGI (converted)
  TGI: 1.74 µM
SNB-19
  GI50: 1.2 µM
  LC50: 12.9 µM
SNB-19; read-out: pTGI (converted)
  TGI: 4.47 µM
U-251
  GI50: 0.646 µM
  LC50: 2.63 µM
U-251; read-out: pTGI (converted)
  TGI: 1.32 µM
Malme-3M
  GI50: 0.724 µM
  LC50: 6.92 µM
Malme-3M; read-out: pTGI (converted)
  TGI: 1.66 µM
M14
  GI50: 1.15 µM
  LC50: 20 µM
M14; read-out: pTGI (converted)
  TGI: 4.27 µM
MDA-MB-435
  GI50: 1.07 µM
  LC50: 20.4 µM
MDA-MB-435; read-out: pTGI (converted)
  TGI: 3.8 µM
SK-MEL-2
  GI50: 1.05 µM
  LC50 (concentration killing 50% of cells): > 34.7 µM
SK-MEL-2; read-out: pTGI (converted)
  TGI: 4.47 µM
SK-MEL-28
  GI50: 1.17 µM
  LC50: > 34.7 µM
SK-MEL-28; read-out: pTGI (converted)
  TGI: 5.01 µM
UACC-62
  GI50: 0.832 µM
  LC50: 11.5 µM
UACC-62; read-out: pTGI (converted)
  TGI: 2.29 µM
IGROV-1
  GI50: 1.29 µM
  LC50: > 34.7 µM
IGROV-1; read-out: pTGI (converted)
  TGI: 7.59 µM
OVCAR-8
  GI50: 0.851 µM
  LC50: 11 µM
OVCAR-8; read-out: pTGI (converted)
  TGI: 2.29 µM
NCI/ADR-RES
  GI50: 0.741 µM
NCI/ADR-RES; [1]
  CC50: > 34.7 µM
NCI/ADR-RES; read-out: pTGI (converted)
  TGI: 1.91 µM
SK-OV-3
  GI50: 1.02 µM
  LC50: > 34.7 µM
SK-OV-3; read-out: pTGI (converted)
  TGI: 3.16 µM
CAKI-1
  GI50: 0.661 µM
  LC50: 2.95 µM
CAKI-1; read-out: pTGI (converted)
  TGI: 1.38 µM
PC-3
  GI50: 0.933 µM
PC-3; [1]
  CC50: > 34.7 µM
PC-3; read-out: pTGI (converted)
  TGI: 2.75 µM
MCF7
  GI50: 0.955 µM
MCF7; [1]
  CC50: > 34.7 µM
MCF7; read-out: pTGI
  TGI: > 34.7 µM
MDA-MB-231
  GI50: 1.48 µM
  LC50: > 34.7 µM
MDA-MB-231; read-out: pTGI (converted)
  TGI: 7.94 µM
Hs-578T
  GI50: 0.417 µM
  LC50: > 34.7 µM
Hs-578T; read-out: pTGI (converted)
  TGI: 1.66 µM
T47D
  GI50: 1 µM
  LC50: > 34.7 µM
T47D; read-out: pTGI (converted)
  TGI: 2.95 µM
MDA-MB-468
  GI50: 1.7 µM
MDA-MB-468; [1]
  CC50: > 34.7 µM
MDA-MB-468; read-out: pTGI (converted)
  TGI: 12.3 µM
